Source: ChEMBL document CHEMBL4673376 (Bioorg Med Chem Lett, 2021)

Experiments:
[1] = Inhibition of rat intestinal isomaltase; format: tissue-based, Intestine
Outline: (§1)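 Enzyme preparations came from small intestine tissue (rat or human, as the line states). Inhibition is reported as IC50.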

Maltase-glucoamylase [2] = molecular target: T1, Maltase-glucoamylase (Homo sapiens, UniProt O43451); assay: Inhibition of human intestinal maltase; format: tissue-based, Intestine; outline: as §1
[3] = Inhibition of rat intestinal sucrase; format: tissue-based, Intestine; outline: as §1
[4] = Inhibition of rat intestinal maltase; format: tissue-based, Intestine; outline: as §1
[5] = Inhibition of rat intestinal sucrase using sucrose as substrate incubated for 30 mins and immediately heated for 2 mins by glucose oxidase method; format: tissue-based, Intestine; outline: as §1
Maltase-glucoamylase [6] = molecular target: T1, Maltase-glucoamylase; assay: Inhibition of human intestinal maltase using maltose as substrate incubated for 30 mins and immediately heated for 2 mins by glucose oxidase method; format: tissue-based, Intestine; outline: as §1
[7] = Inhibition of rat intestinal maltase using maltose as substrate incubated for 30 mins and immediately heated for 2 mins by glucose oxidase method; format: tissue-based, Intestine; outline: as §1
[8] = Inhibition of rat intestinal isomaltase using isomaltose as substrate incubated for 30 mins and immediately heated for 2 mins by glucose oxidase method; format: tissue-based, Intestine; outline: as §1
Maltase-glucoamylase [9] = molecular target: T1, Maltase-glucoamylase; assay: Inhibition of recombinant human maltase-glucoamylase using p-nitrophenyl-alpha-D-glucopyranoside as substrate incubated for 35 mins by microtiter plate reader analysis

T1 sequence (O43451 whole entry): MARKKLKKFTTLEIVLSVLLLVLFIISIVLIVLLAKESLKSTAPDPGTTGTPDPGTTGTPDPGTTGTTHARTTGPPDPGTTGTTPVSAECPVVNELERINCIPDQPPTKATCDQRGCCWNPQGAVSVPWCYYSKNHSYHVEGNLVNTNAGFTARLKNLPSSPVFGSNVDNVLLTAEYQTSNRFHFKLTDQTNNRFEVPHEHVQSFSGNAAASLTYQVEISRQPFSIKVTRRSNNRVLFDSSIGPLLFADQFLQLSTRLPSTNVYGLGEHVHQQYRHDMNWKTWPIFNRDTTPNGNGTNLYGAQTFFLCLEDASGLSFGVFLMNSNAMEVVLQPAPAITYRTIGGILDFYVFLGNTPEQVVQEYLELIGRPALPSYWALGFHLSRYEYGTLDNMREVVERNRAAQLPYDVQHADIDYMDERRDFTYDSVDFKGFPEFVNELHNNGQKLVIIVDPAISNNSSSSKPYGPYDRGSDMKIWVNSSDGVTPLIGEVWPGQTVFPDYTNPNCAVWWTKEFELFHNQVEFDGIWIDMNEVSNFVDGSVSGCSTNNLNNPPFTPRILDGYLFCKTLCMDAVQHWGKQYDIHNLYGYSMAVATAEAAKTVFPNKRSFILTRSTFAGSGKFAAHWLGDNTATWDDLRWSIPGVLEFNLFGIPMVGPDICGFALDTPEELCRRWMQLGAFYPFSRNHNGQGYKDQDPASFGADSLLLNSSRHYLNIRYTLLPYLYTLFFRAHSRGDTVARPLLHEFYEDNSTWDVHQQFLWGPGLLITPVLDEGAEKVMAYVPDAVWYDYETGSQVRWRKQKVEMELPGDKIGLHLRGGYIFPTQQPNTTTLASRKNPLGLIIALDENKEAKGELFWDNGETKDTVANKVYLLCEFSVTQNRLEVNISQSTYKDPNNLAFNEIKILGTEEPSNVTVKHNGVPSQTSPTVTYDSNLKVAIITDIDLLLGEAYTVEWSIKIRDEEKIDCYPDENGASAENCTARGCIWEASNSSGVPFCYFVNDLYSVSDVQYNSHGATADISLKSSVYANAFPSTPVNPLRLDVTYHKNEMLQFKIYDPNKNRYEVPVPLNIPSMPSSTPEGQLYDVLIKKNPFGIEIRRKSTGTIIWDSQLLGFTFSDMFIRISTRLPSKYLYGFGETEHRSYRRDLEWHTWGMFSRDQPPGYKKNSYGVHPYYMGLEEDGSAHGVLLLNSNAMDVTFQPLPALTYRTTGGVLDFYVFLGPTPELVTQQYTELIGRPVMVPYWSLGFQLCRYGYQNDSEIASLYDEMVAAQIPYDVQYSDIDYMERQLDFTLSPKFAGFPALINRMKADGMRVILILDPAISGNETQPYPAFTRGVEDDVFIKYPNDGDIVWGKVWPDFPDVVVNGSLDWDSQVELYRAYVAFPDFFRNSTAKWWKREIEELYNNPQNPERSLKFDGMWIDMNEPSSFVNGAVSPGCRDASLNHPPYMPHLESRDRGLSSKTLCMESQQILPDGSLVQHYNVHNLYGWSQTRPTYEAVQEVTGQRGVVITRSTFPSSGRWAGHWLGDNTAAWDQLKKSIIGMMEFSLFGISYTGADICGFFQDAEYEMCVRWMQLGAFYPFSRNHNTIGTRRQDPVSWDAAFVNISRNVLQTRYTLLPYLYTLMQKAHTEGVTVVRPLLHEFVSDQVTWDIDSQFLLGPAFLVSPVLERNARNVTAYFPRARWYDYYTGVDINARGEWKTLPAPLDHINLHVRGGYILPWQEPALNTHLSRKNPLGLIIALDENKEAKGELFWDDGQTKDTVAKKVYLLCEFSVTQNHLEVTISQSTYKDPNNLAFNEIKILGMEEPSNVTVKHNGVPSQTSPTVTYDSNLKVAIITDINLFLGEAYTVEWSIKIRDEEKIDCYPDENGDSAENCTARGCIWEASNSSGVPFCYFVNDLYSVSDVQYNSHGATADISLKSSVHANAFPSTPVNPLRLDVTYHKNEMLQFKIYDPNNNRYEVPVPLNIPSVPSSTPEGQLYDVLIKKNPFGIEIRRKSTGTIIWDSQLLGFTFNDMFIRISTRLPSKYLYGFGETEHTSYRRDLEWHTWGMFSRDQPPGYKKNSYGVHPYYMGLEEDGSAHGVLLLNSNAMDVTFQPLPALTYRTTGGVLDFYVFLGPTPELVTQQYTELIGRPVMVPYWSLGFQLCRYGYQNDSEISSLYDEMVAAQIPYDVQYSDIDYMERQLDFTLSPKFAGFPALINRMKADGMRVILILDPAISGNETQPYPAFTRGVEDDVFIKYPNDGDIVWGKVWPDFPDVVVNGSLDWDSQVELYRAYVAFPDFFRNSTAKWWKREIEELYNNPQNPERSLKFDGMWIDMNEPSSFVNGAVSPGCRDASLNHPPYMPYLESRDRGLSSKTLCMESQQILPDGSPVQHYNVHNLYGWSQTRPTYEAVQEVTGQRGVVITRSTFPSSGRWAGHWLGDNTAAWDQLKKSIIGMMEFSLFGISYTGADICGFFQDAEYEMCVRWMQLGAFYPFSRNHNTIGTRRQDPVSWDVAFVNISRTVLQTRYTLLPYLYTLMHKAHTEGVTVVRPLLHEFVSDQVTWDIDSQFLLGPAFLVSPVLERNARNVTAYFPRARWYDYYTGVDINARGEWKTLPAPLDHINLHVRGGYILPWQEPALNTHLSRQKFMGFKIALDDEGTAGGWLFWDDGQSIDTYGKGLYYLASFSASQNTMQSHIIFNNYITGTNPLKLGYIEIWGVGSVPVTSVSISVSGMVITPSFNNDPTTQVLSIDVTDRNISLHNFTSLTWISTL

SMILES | IC50 [1] | IC50 (Maltase-glucoamylase [2]) | IC50 [3] | IC50 [4] | IC50 [5] | IC50 (Maltase-glucoamylase [6]) | IC50 [7] | IC50 [8] | Ki (Maltase-glucoamylase [9])
CCC[C@@H](O)[C@H](OS(=O)(=O)[O-])[C@H](O)C[S@+]1C[C@@H](O)[C@H](O)[C@H]1CO | 2900 nM | 4800 nM | 730 nM | 5400 nM |  |  |  |  | 
[O-][C@@H](CO)[C@H](O)C[S@+]1C[C@@H](O)[C@H](O)[C@H]1CO [NEOSALACINOL] |  |  |  |  | 1300 nM | 9000 nM | 8000 nM | 300 nM | 
CCCCCCCC[C@@H](O)[C@H](OS(=O)(=O)[O-])[C@H](O)C[S@+]1C[C@@H](O)[C@H](O)[C@H]1CO | 5400 nM | 1200 nM | 150 nM | 7200 nM |  |  |  |  | 
CCCC[S+]1C[C@@H](O)[C@H](O)[C@H]1CO (single isomer, unassigned) |  |  |  |  |  |  |  |  | 32000 nM
CCCCCCCCCC[C@@H](O)[C@H](OS(=O)(=O)[O-])[C@H](O)C[S@+]1C[C@@H](O)[C@H](O)[C@H]1CO | 4400 nM | 1500 nM | 170 nM | 6300 nM |  |  |  |  | 
CCCCCCCC[C@@H](O)[C@H](O)[C@H](O)C[S@+]1C[C@@H](O)[C@H](O)[C@H]1CO | 400 nM | 2000 nM | 380 nM | 2500 nM |  |  |  |  | 
O=S(=O)([O-])O[C@@H](CO)[C@H](O)C[S@+]1C[C@@H](O)[C@H](O)[C@H]1CO [SALACINOL] |  |  |  |  | 1600 nM |  | 5200 nM | 1300 nM | 
CCCCCC[C@@H](O)[C@H](OS(=O)(=O)[O-])[C@H](O)C[S@+]1C[C@@H](O)[C@H](O)[C@H]1CO | 4800 nM | 1700 nM | 290 nM | 7700 nM |  |  |  |  | 
CCC[C@@H](O)[C@H](O)[C@H](O)C[S@+]1C[C@@H](O)[C@H](O)[C@H]1CO | 490 nM | 5000 nM | 1400 nM | 4800 nM |  |  |  |  | 
C[C@H]1O[C@H](O[C@H]2[C@H](O)[C@@H](O)[C@@H](O[C@H]3[C@H](O)[C@@H](O)C(O)O[C@@H]3CO)O[C@@H]2CO)[C@H](O)[C@@H](O)[C@@H]1N[C@H]1C=C(CO)[C@@H](O)[C@H](O)[C@H]1O (stereo partly specified) [ACARBOSE] | 645000 nM |  | 1500 nM | 1700 nM |  |  |  |  | 
CCCCCCCCCCCCCC[S@+]1C[C@@H](O)[C@H](O)[C@H]1CO |  |  |  |  |  |  |  |  | 6000 nM
